MC4R ag barr – agonists of human melanocortin 4 receptor (MC4R) beta-arrestin; P32245; U2OS MC4R beta-arrestin complementation, luminescence; percent of melanotan II response, DMSO zero; activation, % at 8.9 µM; actives 0.98% (n = 360,000); AID 540308;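 active means activation above a per-plate cutoff, the mean activation of sample wells on that plate plus 3 SD, cut at about 8% in these data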
Calb FLC – C. albicans growth modulation with fluconazole; actives 0.57% (n = 300,000); growth inhibition, % (concentration not given with the values); C. albicans CaCi-2 + fluconazole, Alamar Blue growth, 48 h; AID 1979;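 active means growth inhibition above about 58% in most replicates, limit read from the data, passing the limit was not always enough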;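 further: all wells also contain fluconazole at 8 µg/ml as a sub-toxic cotreatment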
GalR3 antag – human GalR3 antagonism; inhibition, % at 3 µM; O60755; HEK293 GalR3-CNG cAMP membrane potential fluorescence; galR3 body fused to GalR1 C-terminus; actives 0.44% (n = 360,000);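 active means inhibition above the screen-wide average plus 3 SD, cut at about 13% in these data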;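 further: forskolin and galanin both at EC90 stimulate the cells; cAMP rise reported by CNG channel membrane potential dye signal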
Target sequence (O60755 1-299 limits assumed): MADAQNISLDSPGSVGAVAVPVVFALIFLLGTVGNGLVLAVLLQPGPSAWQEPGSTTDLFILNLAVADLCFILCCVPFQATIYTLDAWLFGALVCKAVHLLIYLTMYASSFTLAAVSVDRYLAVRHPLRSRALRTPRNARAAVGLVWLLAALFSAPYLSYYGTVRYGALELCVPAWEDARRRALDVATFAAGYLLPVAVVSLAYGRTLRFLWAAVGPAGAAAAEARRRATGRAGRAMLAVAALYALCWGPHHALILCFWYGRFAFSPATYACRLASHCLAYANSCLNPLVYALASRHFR
Efflux pump inh – antifungal efflux pump inhibition, Nile Red retention. S. cerevisiae Candida pump triplex. inhibition, % at 10 µM. actives 0.44% (n = 330,000). AID 485275;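 active means plate passing quality check with inhibition over a set limit, or well fluorescence over plate mean plus 4 SD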;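 further: Nile Red retained in pooled yeast measured as flow cytometry median fluorescence; higher means more Nile Red kept so more efflux inhibition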
MC4R antag cAMP – blocks human MC4R cAMP signaling. P32245. MC4R-expressing cells, MTII-stimulated cAMP, LANCE TR-FRET. inhibition, % at 6.5 µM. actives 0.48% (n = 360,000). AID 540295;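 active means inhibition above its plate's cutoff, the mean of tested wells on that plate plus 3 SD, cut at about 29% in these data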
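Assay system: human MC4R-expressing U2OS cells; reagent: Melanotan II stimulation of cells; dosing: 6.5 µM single dose; timing: compound 30 min, challenge 1 h, detection 1 h; signal: TR-FRET cAMP assay; replicates: one well per compound, no replicates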
TAG inh – triacylglycerol accumulation inhibition; H9c2 cells, Nile Red lipid (TAG) fluorescence; cells loaded with 200 µM oleic acid; inhibition, % at 12.5 µM; actives 0.66% (n = 230,000);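 active means pattern-corrected inhibition of lipid staining of at least 50% with the nuclear-stain viability signal not falling by more than 50%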
Each line names hits and unclear results; the compound was inactive in the other large screens. Hits are enriched below; roughly 2.9% of the tested compounds scored in any of these assays.

CCNC(=S)NNC(=O)C(c1ccccc1)c1ccccc1	none (no result: TAG inh)
CCC1(c2ccccc2)NC(=S)N(c2ccc(C)cc2)N1 (configuration not stated)	Calb FLC 106.3
CCOC(=O)c1cc(C#N)c(NCc2ccccc2)nc1C	MC4R ag barr 8.8, Calb FLC inconclusive (no result: TAG inh)
CCOc1cc(/C=N/NC(=O)c2cccnc2)ccc1OCC(N)=O	Calb FLC 107
COc1ccc(OC)c(NC(=O)c2c(NC(=O)CNCc3ccco3)sc3c2CCC3)c1	MC4R ag barr 9.2
COc1ccc(-n2nnc3c(=O)n(Cc4ccccc4C)cnc32)cc1	none (no result: GalR3 antag, TAG inh)
CCOC(=O)COc1ccc(S(=O)(=O)N2CCN(c3ccccc3F)CC2)cc1	Calb FLC 103.4 (no result: TAG inh)
Cc1cc(S(=O)(=O)Nc2cccnc2)c(C)s1	none
COc1cc(C2CC(=O)Oc3cc(O)ccc32)cc(OC)c1OC (configuration not stated)	none (no result: Calb FLC)
COc1cccc(-c2cc(NC=O)c3ncc(-c4ccc(C(C)=O)cc4)n3c2)c1	MC4R ag barr 8.4 (no result: Calb FLC, Efflux pump inh)
C/C(=N\NC(=O)c1c[nH]c2ccccc12)c1ccccn1	none
C/C(=N\NC(=O)c1cc2ccccc2cc1O)c1ccccn1	Calb FLC 100 (no result: TAG inh)
COC(=O)C1=C(C)N(Cc2ccccc2)C(=NCc2ccccc2)N[C@H]1c1cccc(C(F)(F)F)c1	MC4R ag barr 16.3 (no result: Calb FLC, GalR3 antag)
Cc1ccc(S(=O)(=O)N(C)C[C@@H]2OCc3cnnn3CCCC(=O)N([C@H](C)CO)C[C@H]2C)cc1	none (no result: Calb FLC, Efflux pump inh)
O=C(c1ccc(N2C(=O)c3ccccc3C2=O)cc1)N1CCN(S(=O)(=O)c2ccccc2F)CC1	none (no result: Calb FLC, Efflux pump inh)
CN(C)c1nc(N)c2nccnc2n1	none (no result: Calb FLC, Efflux pump inh)
CC(Sc1ccc(Cl)cc1)C(=O)NCc1ccc2c(c1)OCO2 (configuration not stated)	Calb FLC 97.2 (no result: TAG inh)
COc1cc(CNc2ncnc3c2ncn3[C@H]2CN(Cc3ccco3)C[C@@H](CO)O2)cc(OC)c1OC	none (no result: Calb FLC, Efflux pump inh)
O=c1cc(-c2ccccc2Cl)oc2cccc(O)c12	none
CCc1nc2c(OCc3ccccc3C(=O)OC)cccn2c1N(C)C(=O)CC(C)C	none (no result: Calb FLC, Efflux pump inh)
CCOc1ccc2oc(C(=O)Nc3ccc(N4CCOCC4)cc3)c(C)c2c1	MC4R ag barr 9.3
Cc1cc(C)c2c(N)c(C(=O)Nc3ccccc3Cl)sc2n1	MC4R ag barr 8.4
CCOC(=O)C(=NCCCN1CCOCC1)NNc1cccc(C(F)(F)F)c1	Calb FLC 129.4
O=C(COS(=O)c1ccccc1)Nc1cc(Cl)ccc1N1CCOCC1 (configuration not stated)	Calb FLC 64 (no result: TAG inh)
COc1cc([N+](=O)[O-])ccc1NC(=O)CN1C(=O)NC2(CCCCC2C)C1=O (configuration not stated)	none (no result: Calb FLC, Efflux pump inh)
CSc1nn2c(C(F)(F)F)cc(C(F)(F)F)nc2c1C(=O)O	Calb FLC 112
O=C(N/N=C/c1ccccn1)c1cc(-c2ccc(Cl)cc2)nc2ccccc12	Calb FLC 61 (no result: TAG inh)
Cc1cc(C)c2c(N)c(C(=O)Nc3ccccc3F)sc2n1	none
CCOC(=O)c1cnc2ccc(OC)cc2c1NCc1ccccc1	none (no result: TAG inh)
CCN1/C(=C\C(=S)Nc2ccccc2)Sc2ccccc21	none
O=C(CC1CC2CCC1C2)Nc1nc(-c2ccccn2)cs1 (configuration not stated)	Calb FLC 87
Cc1ccc(C(=O)/C=C/Nc2ccc3c(c2)OCO3)cc1	MC4R ag barr 12
CCN1CCCC1CNC(=O)c1cc2c(-c3ccc(Cl)cc3)nn(C)c2s1 (configuration not stated)	TAG inh 53 (no result: GalR3 antag)
CCN(Cc1ccccc1)S(=O)(=O)c1ccc(C(=O)Nc2nnc(-c3ccccc3OC)o2)cc1	Calb FLC 82.7
COC(=O)c1cc2c(c3c4cc(C)ccc4n(S(=O)(=O)c4ccc(C)cc4)c13)C(=O)N(Cc1ccc(N(C)C)cc1)C2	none (no result: MC4R ag barr, Calb FLC, Efflux pump inh, MC4R antag cAMP, TAG inh)
Cc1cccnc1C(NC(=O)C1CCN(CCCOc2ccccc2)CC1)c1ccc(F)cc1 (configuration not stated)	none (no result: Calb FLC, Efflux pump inh)
CCOC(=O)CC1(Cc2ccccc2)Oc2ccccc2O1	none (no result: MC4R ag barr, Calb FLC, Efflux pump inh, MC4R antag cAMP, TAG inh)
CC(=O)c1cccc(NS(=O)(=O)c2ccc(N/C=C/C(=O)c3ccc(F)cc3)cc2)c1	none (no result: TAG inh)
Cc1noc(NC(=O)c2ccc(Cl)c(Cl)c2)c1Cl	Calb FLC 89.4
